Series [1] is described as follows: Solubility of the compound in phosphate buffer at pH 7.2 at 10 mg/ml after 24 hrs by HPLC-UV method. The format is physicochemical. An outline of the steps: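 Compound shaken at a target 10 mg/mL in 50 mM potassium phosphate buffer for 24 h at 25 °C, then centrifuged at 15 000 rpm for 15 min. Supernatant diluted 100-fold in DMSO and quantified by HPLC-UV (220/254/280 nm) against a three-level DMSO standard curve, in duplicate.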

The target of series [2] is T1, Proteasome subunit beta type-10 (Homo sapiens, UniProt P40306).
T1 sequence (P40306 whole entry): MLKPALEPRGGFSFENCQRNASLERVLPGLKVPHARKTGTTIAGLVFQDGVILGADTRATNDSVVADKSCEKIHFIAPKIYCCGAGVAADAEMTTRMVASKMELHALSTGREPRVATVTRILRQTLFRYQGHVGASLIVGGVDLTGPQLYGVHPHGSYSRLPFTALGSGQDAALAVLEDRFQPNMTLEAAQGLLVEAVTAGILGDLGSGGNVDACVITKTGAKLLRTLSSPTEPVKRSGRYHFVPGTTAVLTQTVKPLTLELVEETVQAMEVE
Kind of series: Inhibition of MECL1 in human MOLT4 cells by ELISA. Format: cell-based.

Series [3] has as its target T2, Proteasome subunit beta type-9 (Homo sapiens, UniProt P28065).
T2 sequence (P28065 whole entry): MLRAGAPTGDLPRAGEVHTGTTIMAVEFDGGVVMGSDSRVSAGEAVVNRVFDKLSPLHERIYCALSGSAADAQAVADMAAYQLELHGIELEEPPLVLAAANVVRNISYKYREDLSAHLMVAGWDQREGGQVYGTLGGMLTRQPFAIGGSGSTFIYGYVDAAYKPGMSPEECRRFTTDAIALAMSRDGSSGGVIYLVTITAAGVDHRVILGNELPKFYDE
Briefly: Inhibition of LMP2 in human MOLT4 cells by ELISA. The format is cell-based. A general note: In an ELISA, binding on a coated surface is turned into a signal by an enzyme label.

Series [4] deals with T3, Proteasome subunit beta type-8 (Mus musculus, UniProt P28063).
T3 sequence (P28063 whole entry): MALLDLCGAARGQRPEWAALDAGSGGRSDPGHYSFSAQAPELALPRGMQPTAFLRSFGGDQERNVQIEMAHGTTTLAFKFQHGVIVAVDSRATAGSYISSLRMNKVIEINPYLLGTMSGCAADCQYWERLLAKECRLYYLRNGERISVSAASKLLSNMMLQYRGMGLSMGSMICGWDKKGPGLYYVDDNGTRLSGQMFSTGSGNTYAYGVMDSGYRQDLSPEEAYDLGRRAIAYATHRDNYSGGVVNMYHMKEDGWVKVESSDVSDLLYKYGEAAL
Briefly: Inhibition of LMP7 in mouse A20 cells by ELISA. Format: cell-based. In a few lines:
(§1)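 Mouse A20 B-cell lymphoma cell lysate (1 mg/mL, hypotonic 20 mM Tris pH 8, 5 mM EDTA) treated with serially diluted compound for 1 h at 25 °C. Then 5 μM biotinylated active-site probe for 2 h at 25 °C, guanidine denaturation and streptavidin bead capture. Subunit-specific antibody and HRP chemiluminescence, signal normalized to protein, IC50 from percent activity versus DMSO controls.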

Series [5] concerns the target T4, Proteasome subunit beta type-9 (Mus musculus, UniProt P28076).
T4 sequence (P28076 whole entry): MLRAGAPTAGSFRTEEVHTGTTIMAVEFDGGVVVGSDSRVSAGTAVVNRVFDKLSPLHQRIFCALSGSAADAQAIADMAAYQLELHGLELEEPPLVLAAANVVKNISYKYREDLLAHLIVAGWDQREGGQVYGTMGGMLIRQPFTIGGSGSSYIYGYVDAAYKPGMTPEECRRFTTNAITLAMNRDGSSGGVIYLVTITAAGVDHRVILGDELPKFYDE
Kind of series: Inhibition of LMP2 in mouse A20 cells by ELISA. Format: cell-based. An outline of the steps:
as §1

The target of series [6] is T5, Proteasome Macropain subunit MB1 (Homo sapiens, UniProt P28074).
T5 sequence (P28074 whole entry): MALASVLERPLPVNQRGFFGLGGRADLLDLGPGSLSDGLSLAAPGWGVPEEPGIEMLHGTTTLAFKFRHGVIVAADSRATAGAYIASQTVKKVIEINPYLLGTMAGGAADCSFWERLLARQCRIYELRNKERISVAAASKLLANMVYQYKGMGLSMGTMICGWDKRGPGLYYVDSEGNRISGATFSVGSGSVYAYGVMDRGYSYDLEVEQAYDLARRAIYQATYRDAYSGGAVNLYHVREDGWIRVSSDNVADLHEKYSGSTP
Kind of series: Inhibition of 20S proteosome beta 5 in human MOLT4 cells by ELISA. Format: cell-based.

The target in series [7] is T6, Proteasome subunit beta type-5 (Mus musculus, UniProt O55234).
T6 sequence (O55234 whole entry): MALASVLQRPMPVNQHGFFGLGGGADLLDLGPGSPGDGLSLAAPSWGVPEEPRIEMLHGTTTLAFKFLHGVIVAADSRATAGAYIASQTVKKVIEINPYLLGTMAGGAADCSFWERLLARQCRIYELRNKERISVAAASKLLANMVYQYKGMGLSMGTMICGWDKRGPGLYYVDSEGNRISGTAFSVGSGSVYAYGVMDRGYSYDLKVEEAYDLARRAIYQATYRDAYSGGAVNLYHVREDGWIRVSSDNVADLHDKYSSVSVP
Kind of series: Inhibition of 20S proteosome beta 5 in mouse A20 cells by ELISA. The format is cell-based.

Series [8] deals with PBMC. Briefly: Antiinflammatory activity in human PBMC assessed as reduction in anti-CD3/CD28 antibody-stimulated IFN-gamma expression at 250 nM preincubated for 1 hr followed by anti-CD3/CD28 antibody stimulation measured after 24 hrs by ELISA. The format is functional, cell-based. In a few lines:
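Healthy-donor PBMC, thawed from cryopreservation, 250 000 cells/well in RPMI 1640/5% FBS. Pretreated 1 h at 37 °C with compound alone or combined (0.1% DMSO final), washed 4 times, then stimulated 24 h with anti-CD3 and anti-CD28 antibodies. TNFα and IFNγ in supernatants by electrochemiluminescent ELISA; expressed relative to DMSO-treated controls (n = 6).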

The test system of series [9] is PBMC. Briefly: Antiinflammatory activity in human PBMC assessed as reduction in LPS-stimulated p40 subunit of […] expression at 250 nM preincubated for 1 hr followed by LPS stimulation measured after 24 hrs by ELISA. Format: functional, cell-based. An outline of the steps: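 Cryopreserved healthy-donor PBMC in RPMI 1640 with 5% heat-inactivated FBS, 250 000 cells/well. Compound (0.1% DMSO final) for 1 h at 37 °C, 5% CO2, then 4 washes with medium. Stimulated with 1 μg/mL LPS for 24 h; supernatant TNFα, IL-6 and IL-12/23p40 by electrochemiluminescent immunoassay. Mean level relative to DMSO controls, n = 6.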

Series [10] deals with Proteasome subunit beta type-2 (Mus musculus, UniProt Q9R1P3). Briefly: Inhibition of 20S proteosome beta 2 in mouse A20 cells by ELISA. Format: cell-based.
Proteasome subunit beta type-2, sequence (Q9R1P3 whole entry): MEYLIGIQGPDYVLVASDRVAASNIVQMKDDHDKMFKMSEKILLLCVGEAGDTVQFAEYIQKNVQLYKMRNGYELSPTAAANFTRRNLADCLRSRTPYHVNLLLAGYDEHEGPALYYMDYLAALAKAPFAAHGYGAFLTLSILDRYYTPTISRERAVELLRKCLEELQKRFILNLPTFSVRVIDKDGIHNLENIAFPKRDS

In brackets after ≈: the same amount, converted by molar mass. Activity calls are given as the source filed them. No cut-off for these calls is given here.

Among the data in ChEMBL document CHEMBL4411269, “Required Immunoproteasome Subunit Inhibition Profile for Anti-Inflammatory Efficacy and Clinical Candidate KZR-616 ((2 S,3 R)- N-(( S)-3-(Cyclopent-1-en-1-yl)-1-(( R)-2-methyloxiran-2-yl)-1-oxopropan-2-yl)-3-hydroxy-3-(4-methoxyphenyl)-2-(( S)-2-(2-morpholinoacetamido)propanamido)propenamide)” (J Med Chem, 2018) are solubility, IC50 and Activity values, retold here.

As a reminder, the solubility is the concentration that dissolves in the medium under given conditions. Higher therefore signals much dissolved substance. In general, IC50 refers to the concentration at which inhibition is half-maximal. A higher IC50 goes with weaker potency. `COc1ccc(C[C@H](NC(=O)[C@@H](C)NC(=O)[C@H]2CC[C@H](O)CC2)C(=O)N[C@@H](CC2=CCCC2)C(=O)[C@@]2(C)CO2)cc1` had a solubility at 24 h in series [1] of 491 µg/mL (≈ 862 µM). Also, the IC50 in series [2] was above 25 µM; in series [3], 1.85 µM; in series [4] it was 0.374 µM; in series [5], 3.96 µM; in series [6], 2.67 µM; in series [7], 2.65 µM.

Turning to `Cc1ccc(CC[C@H](NC(=O)[C@H](Cc2ccccc2)NC(=O)[C@H](CC(C)C)NC(=O)CN2CCCCCC2)C(=O)[C@@]2(C)CO2)cc1`, the result in series [8] and in series [9] was inactive. The compound also showed a solubility at 24 h in [1] of 7 µg/mL (≈ 11.1 µM). Besides, the IC50 is 0.071 µM in series [2]; above 25 µM in [3]; 1.92 µM in series [4]; above 25 µM in series [5]; 0.573 µM in series [10]; 0.486 µM in series [6]. This compound also came in with an IC50 in [7] of 0.378 µM.

With `COc1ccc([C@@H](O)[C@H](NC(=O)[C@H](C)NC(=O)CN2CCOCC2)C(=O)N[C@@H](CC2=CCCC2)C(=O)[C@@]2(C)CO2)cc1` [ZETOMIPZOMIB], the outcome in series [8] and in [9] was Active. Besides, the solubility at 24 h in [1] came out at 7070 µg/mL (≈ 12100 µM). Moreover, the IC50 in [2] stood at 0.623 µM; in series [3], 0.131 µM; in [4], 0.057 µM; in series [5], 0.179 µM; in [10], 0.857 µM; in series [6], 0.688 µM. For the same compound, the concentration for half-maximal inhibition (IC50) in series [7] is 0.483 µM.
